Measurements from the M2OR odorant receptor database.

Columns and labels:
Details in all cases: stereoisomer not certain
OR10H3 (Homo sapiens) = biological target: T1, OR10H3 (Homo sapiens) (UniProt O60404)
T1 sequence (whole entry): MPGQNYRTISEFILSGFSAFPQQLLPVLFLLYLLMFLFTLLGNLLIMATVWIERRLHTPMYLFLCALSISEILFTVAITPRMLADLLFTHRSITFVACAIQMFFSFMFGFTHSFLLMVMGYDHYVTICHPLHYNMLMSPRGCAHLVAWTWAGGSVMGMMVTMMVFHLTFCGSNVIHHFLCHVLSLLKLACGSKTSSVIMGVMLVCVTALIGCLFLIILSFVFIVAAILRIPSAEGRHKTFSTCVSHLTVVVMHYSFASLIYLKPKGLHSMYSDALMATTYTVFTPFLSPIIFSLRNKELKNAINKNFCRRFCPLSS
Outline: (§1)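 Each receptor–molecule pair is labelled responsive or non-responsive (inactive) according to whether the original authors judged the measured signal statistically different from baseline. The data were taken from the main text and supplementary material of published papers and checked for typos and inconsistencies. Assay methods differed by source, with transient luciferase assays in mammalian cell lines being common.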

OR10H4 (Homo sapiens) = biological target: T2, OR10H4 (Homo sapiens) (UniProt Q8NGA5)
T2 sequence (whole entry): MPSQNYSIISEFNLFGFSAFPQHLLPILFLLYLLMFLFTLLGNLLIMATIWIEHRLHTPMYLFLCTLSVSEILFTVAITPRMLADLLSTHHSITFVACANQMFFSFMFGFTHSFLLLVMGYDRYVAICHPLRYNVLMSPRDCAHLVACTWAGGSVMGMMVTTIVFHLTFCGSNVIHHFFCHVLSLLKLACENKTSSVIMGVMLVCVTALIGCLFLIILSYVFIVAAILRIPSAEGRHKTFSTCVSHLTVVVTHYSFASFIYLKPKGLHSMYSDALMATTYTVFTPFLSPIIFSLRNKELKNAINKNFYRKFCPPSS
Outline: as §1

OR10H5 (Homo sapiens) = biological target: T3, OR10H5 (Homo sapiens) (UniProt Q8NGA6)
T3 sequence (whole entry): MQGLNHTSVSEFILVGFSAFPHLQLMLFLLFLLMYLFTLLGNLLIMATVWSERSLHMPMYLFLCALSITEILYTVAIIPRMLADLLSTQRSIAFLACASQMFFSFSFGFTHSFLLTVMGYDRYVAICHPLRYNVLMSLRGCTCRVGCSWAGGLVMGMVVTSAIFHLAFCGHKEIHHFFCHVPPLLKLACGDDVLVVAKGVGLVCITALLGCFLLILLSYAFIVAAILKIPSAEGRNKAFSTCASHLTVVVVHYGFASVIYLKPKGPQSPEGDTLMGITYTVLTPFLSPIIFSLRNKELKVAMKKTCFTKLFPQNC
Outline: as §1

OR10J1 (Homo sapiens) = biological target: T4, OR10J1 (Homo sapiens) (UniProt P30954)
T4 sequence (whole entry): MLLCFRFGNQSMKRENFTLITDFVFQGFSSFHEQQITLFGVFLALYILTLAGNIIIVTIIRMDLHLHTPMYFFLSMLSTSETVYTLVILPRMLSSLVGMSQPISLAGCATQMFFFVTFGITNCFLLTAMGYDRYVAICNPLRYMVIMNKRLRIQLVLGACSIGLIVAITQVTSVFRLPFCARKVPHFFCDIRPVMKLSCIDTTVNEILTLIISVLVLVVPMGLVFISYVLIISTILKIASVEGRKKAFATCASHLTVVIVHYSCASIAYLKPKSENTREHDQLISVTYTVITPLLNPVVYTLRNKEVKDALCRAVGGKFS
Outline: as §1

OR10J3 (Homo sapiens) = biological target: T5, OR10J3 (Homo sapiens) (UniProt Q5JRS4)
T5 sequence (whole entry): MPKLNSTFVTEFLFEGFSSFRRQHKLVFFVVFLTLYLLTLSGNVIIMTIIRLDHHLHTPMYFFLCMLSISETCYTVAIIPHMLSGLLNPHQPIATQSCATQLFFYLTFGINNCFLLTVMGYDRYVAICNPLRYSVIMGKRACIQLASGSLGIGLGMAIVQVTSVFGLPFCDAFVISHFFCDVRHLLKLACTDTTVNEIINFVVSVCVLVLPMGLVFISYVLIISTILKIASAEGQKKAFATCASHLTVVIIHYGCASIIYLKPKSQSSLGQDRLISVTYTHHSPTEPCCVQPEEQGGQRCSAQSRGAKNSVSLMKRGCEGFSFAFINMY
Outline: as §1

OR10J5 (Homo sapiens) = biological target: T6, OR10J5 (Homo sapiens) (UniProt Q8NHC4)
T6 sequence (whole entry): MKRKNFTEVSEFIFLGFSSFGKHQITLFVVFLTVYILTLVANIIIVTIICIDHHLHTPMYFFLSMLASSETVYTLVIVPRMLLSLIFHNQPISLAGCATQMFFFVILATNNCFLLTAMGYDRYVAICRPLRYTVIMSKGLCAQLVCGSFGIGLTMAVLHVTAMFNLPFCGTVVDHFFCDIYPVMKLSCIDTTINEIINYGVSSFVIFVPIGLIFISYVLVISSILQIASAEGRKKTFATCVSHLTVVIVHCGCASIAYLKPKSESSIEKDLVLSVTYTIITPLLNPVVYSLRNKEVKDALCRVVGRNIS
Outline: as §1

OR10K1 (Homo sapiens) = biological target: T7, OR10K1 (Homo sapiens) (UniProt Q8NGX5)
T7 sequence (whole entry): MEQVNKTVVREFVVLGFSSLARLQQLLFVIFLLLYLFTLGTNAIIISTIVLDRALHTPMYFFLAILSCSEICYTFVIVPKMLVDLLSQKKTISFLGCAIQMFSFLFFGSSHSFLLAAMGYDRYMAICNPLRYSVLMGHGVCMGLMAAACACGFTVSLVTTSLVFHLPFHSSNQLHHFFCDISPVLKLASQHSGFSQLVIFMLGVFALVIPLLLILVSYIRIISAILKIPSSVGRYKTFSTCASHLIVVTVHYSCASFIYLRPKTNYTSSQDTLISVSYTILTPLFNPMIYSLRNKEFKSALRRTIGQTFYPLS
Outline: as §1

OR10K2 (Homo sapiens) = biological target: T8, OR10K2 (Homo sapiens) (UniProt Q6IF99)
T8 sequence (whole entry): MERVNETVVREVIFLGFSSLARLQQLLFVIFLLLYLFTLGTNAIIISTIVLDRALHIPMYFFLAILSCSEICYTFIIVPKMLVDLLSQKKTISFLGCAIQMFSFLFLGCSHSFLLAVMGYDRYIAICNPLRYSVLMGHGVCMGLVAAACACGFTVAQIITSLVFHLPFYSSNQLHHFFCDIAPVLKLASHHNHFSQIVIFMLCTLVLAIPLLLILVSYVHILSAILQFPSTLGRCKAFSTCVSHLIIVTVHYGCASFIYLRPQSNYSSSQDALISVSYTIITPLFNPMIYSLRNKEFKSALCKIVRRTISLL
Outline: as §1

OR10P1 (Homo sapiens) = biological target: T9, OR10P1 (Homo sapiens) (UniProt Q8NGE3)
T9 sequence (whole entry): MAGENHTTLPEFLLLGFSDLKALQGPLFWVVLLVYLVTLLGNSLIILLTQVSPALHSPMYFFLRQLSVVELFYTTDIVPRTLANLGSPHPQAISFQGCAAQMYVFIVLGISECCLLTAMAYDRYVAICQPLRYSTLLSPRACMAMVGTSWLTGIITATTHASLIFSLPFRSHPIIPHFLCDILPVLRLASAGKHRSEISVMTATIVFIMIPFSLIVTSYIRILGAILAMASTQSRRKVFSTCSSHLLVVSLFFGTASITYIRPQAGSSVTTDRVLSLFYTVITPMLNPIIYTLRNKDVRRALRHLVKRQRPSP
Outline: as §1

OR10Q1 (Homo sapiens) = biological target: T10, OR10Q1 (Homo sapiens) (UniProt Q8NGQ4)
T10 sequence (whole entry): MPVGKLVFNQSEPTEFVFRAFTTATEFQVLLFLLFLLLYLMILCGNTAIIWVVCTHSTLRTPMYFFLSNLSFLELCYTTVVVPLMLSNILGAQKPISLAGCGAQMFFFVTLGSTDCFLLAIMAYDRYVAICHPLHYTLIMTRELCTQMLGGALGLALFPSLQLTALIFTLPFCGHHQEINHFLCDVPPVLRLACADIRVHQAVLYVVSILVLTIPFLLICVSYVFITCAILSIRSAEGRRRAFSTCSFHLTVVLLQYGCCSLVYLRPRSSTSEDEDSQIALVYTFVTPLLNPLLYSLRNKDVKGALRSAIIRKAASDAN
Outline: as §1

Measured: odorant receptor agonist call

CCC(S)C(C)CO (stereo not given)
inactive: all assays above
